In ChEMBL document CHEMBL3351942, “Rexinoids isolated from Sophora tonkinensis with a gene expression profile distinct from the synthetic rexinoid bexarotene” (J Nat Prod, 2014):
Activity calls are given as the source filed them. The calls are words filed in the database; no cut-off is given here.

How the values were obtained:
RAW264.7 [1] = assay: Activation of RXR/LXR heterodimer in mouse RAW264.7 cells assessed as potentiation of T0901317-induced increase in ABCA1 mRNA level at 10 uM by quantitative RT-PCR analysis; assay type: cell-based
How it was run: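 RAW264.7 macrophages in DMEM/10% FBS, exposed 24 h with or without LXR agonist T0901317; ABCA1 mRNA by SYBR green qRT-PCR, β-actin-normalized, fold vs vehicle; means ± SD of three determinants, one of three independent experiments; one-way ANOVA, Bonferroni.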

F9 = assay: Activation of RAR/RXR heterodimer in mouse F9 cells assessed as increase in CYP26A1 mRNA level at 10 uM by quantitative RT-PCR analysis in presence of atRA; assay type: cell-based
How it was run: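 F9 teratocarcinoma cells on 0.2% gelatin-coated dishes in DMEM/10% FBS; 24 h exposure with or without atRA (0.1 μM). CYP26A1 mRNA by qRT-PCR normalized to β-actin, fold vs vehicle; means ± SD of three determinants, one of three experiments; ANOVA/Bonferroni.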

Homo sapiens [2] = species: Homo sapiens; assay: Activation of RXR/VDR heterodimer in human hepatoma cells assessed as increase in CYP24A1 mRNA level at 10 uM by quantitative RT-PCR analysis; assay type: cell-based
How it was run: (§1)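 HLE hepatoma cells treated 24 h with or without VD3 (0.1 μM); CYP24A1 mRNA by SYBR green qRT-PCR normalized to β-actin (delta-delta Ct), fold over vehicle; means ± SD of three determinants, representative of three experiments.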

Homo sapiens [3] = species: Homo sapiens; assay: Activation of RXR/VDR heterodimer in human hepatoma cells assessed as increase in CYP24A1 mRNA level at 10 uM in presence of VDR agonist calcitriol by quantitative RT-PCR analysis; assay type: cell-based; how it was run: as §1
[4] = Activation of LXR in mouse C2C12 cells assessed as induction of ApoE mRNA expression at 10 uM after 24 hrs by quantitative RT-PCR analysis; assay type: cell-based
How it was run: (§2)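 C2C12 myoblasts grown in DMEM/10% FBS, differentiated at confluence in 2% horse serum, medium changed every other day for 5 days; myotubes treated 24 h with or without T0901317 (1 μM). Total RNA, DNase-treated, oligo(dT) RT from 0.5 μg, SYBR green qPCR; normalized to β-actin (delta-delta Ct), fold over vehicle; mean ± SD of four determinants, one of two experiments.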

[5] = Activation of LXR in mouse C2C12 cells assessed as induction of ApoE mRNA expression at 10 uM after 24 hrs in presence of T0901317 by quantitative RT-PCR analysis; assay type: cell-based; how it was run: as §2
[6] = Activation of LXR in mouse C2C12 cells assessed as induction of FAS mRNA expression at 10 uM after 24 hrs in presence of T0901317 by quantitative RT-PCR analysis; assay type: cell-based; how it was run: as §2
[7] = Activation of LXR in mouse C2C12 cells assessed as induction of ApoD mRNA expression at 10 uM after 24 hrs in presence of T0901317 by quantitative RT-PCR analysis; assay type: cell-based; how it was run: as §2
[8] = biological target: T1, Peroxisome proliferator-activated receptor delta (Mus musculus) (UniProt P35396); assay: Activation of PPARdelta in mouse C2C12 cells assessed as induction of CPT1A mRNA expression at 10 uM after 24 hrs in presence of GW501516 by quantitative RT-PCR analysis; assay type: cell-based
T1 sequence (whole entry): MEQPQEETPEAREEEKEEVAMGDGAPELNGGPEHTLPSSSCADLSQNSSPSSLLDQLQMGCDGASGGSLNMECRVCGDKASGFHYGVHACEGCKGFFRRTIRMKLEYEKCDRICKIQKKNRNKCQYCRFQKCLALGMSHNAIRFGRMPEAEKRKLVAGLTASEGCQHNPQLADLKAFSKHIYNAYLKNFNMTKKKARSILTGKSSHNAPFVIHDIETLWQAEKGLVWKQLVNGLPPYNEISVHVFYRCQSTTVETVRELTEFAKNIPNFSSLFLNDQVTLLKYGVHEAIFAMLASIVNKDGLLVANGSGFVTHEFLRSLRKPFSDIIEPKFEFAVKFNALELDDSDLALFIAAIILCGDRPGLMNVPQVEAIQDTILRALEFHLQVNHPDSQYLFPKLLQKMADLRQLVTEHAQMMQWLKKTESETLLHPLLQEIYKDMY
How it was run: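 Differentiated C2C12 myotubes (2% horse serum, 5 days) exposed 24 h with or without PPARδ agonist GW501516 (1 μM). mRNA quantified by SYBR green real-time RT-PCR, normalized to β-actin by delta-delta Ct, and expressed as fold induction vs vehicle; means ± SD of four determinants from one of two independent experiments; one-way ANOVA with Bonferroni.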

[9] = biological target: T2, Retinoic acid receptor RXR-gamma (Homo sapiens) (UniProt P48443); assay: Binding affinity to RXRgamma (unknown origin) by receptor-SRC1 cofactor complex formation assay
T2 sequence (whole entry): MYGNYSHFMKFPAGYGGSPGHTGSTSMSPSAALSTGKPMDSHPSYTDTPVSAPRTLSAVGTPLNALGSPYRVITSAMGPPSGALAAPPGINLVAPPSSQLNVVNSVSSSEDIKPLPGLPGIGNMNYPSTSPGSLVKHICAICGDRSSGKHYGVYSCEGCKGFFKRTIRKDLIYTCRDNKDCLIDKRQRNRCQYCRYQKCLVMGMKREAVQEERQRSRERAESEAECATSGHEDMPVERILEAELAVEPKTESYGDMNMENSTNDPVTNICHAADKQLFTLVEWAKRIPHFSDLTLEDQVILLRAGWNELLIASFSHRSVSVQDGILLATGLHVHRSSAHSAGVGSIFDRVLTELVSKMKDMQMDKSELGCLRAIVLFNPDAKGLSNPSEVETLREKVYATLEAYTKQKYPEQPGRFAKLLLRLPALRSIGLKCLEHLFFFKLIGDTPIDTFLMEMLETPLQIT
How it was run: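 Ligand-dependent binding of RXR isotype to coactivator SRC-1 in an NR cofactor kit, detected with HRP-conjugated anti-RXR antibody at OD450. The full agonist CD3254 defined 100% and vehicle 0%. Efficacy was taken as maximum B/Bmax% and potency as EC50.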

RAW264.7 [10] = assay: Activation of RXR/LXR heterodimer in mouse RAW264.7 cells assessed as increase in ABCA1 protein level at 10 uM after 24 hrs in presence of T0901317 by Western blotting analysis; assay type: cell-based

In the case of CC(C)=CCc1cc([C@@H]2CC(=O)c3ccc(O)c(CC=C(C)C)c3O2)cc2c1OC(C(C)(C)O)C2 (stereo partly specified), the Activity (RAW264.7 [1]) is reported as “Active”, the Activity (F9) is reported as “Active” and the Activity (Homo sapiens [2]) is reported as “Active”. The Activity (Homo sapiens [3]) was “inactive”, the Activity [4] was “Active” and the Activity [5] was “Active”. The Activity [6] was “inactive”, the Activity [7] was “inactive” and the Activity [8] was “Active”. The Activity [9] was “inactive” and the Activity (RAW264.7 [10]) was “Active”.
